From ChEMBL document CHEMBL1124343 (J Med Chem, 1989)

Target: T1, Adrenergic receptor alpha-1 (Rattus norvegicus, UniProt P15823+P23944+P43140)
T1 sequence (P15823 whole entry): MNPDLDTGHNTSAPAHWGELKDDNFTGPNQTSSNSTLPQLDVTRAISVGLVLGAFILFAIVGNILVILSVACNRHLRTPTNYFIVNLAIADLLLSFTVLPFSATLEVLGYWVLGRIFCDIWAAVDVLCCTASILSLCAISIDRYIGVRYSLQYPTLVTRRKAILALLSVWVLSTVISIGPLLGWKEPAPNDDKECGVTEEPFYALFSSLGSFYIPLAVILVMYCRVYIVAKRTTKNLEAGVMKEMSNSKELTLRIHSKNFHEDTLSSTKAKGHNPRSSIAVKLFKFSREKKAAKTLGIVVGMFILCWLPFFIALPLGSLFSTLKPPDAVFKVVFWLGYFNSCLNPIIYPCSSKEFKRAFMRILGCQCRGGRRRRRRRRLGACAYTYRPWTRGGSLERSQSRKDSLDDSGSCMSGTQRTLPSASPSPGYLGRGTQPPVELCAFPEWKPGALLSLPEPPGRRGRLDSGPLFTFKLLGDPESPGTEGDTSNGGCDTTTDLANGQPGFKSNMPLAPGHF
T1 sequence (P23944 whole entry): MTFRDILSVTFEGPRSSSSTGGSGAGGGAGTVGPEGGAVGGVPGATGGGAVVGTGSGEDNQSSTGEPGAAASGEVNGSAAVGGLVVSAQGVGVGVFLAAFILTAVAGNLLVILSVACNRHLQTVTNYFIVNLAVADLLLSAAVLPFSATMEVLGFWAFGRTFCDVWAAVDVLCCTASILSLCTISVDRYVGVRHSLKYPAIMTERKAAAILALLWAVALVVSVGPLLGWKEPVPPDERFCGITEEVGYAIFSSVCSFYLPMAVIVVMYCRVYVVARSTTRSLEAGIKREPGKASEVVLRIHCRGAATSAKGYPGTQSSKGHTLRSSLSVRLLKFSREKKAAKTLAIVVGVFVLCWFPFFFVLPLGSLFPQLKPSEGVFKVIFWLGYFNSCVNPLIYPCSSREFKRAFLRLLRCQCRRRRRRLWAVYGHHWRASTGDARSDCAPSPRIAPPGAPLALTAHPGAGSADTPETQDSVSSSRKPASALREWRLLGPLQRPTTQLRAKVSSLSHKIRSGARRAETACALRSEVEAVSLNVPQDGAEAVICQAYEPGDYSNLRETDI
T1 sequence (P43140 whole entry): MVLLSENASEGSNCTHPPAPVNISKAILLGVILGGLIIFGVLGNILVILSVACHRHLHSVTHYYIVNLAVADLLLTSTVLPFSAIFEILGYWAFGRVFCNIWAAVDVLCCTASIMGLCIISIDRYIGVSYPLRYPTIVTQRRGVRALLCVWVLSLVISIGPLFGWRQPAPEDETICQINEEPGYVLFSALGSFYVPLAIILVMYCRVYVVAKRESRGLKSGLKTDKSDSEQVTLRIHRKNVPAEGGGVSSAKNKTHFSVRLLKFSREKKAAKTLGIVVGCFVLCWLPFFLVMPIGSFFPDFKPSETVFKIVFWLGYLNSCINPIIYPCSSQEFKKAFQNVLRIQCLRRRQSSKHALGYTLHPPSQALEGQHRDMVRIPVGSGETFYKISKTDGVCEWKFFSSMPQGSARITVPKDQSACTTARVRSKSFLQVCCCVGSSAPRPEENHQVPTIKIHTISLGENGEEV
Assay: Displacement of [3H]prazosin binding to Alpha-1 adrenergic receptor sites on rat cerebral cortical membranes at 100 nM concentration
Format: cell membranes, Membrane
Details: not given

-Log IC50 | Compound
7.53 | COC(=O)/C=C/C(=O)Nc1ccc(/C=C/C(=O)N2CCN(c3nc(N)c4cc(OC)c(OC)cc4n3)CC2)cc1
8.36 | C/C=C/C=C/C(=O)N1CCN(c2nc(N)c3cc(OC)c(OC)cc3n2)CC1
7.17 | COc1cc2nc(N3CCN(C(=O)/C=C/c4ccc(NC(=O)CBr)cc4)CC3)nc(N)c2cc1OC
8.47 | COc1ccc(/C=C/C(=O)N2CCN(c3nc(N)c4cc(OC)c(OC)cc4n3)CC2)cc1
7.4 | COc1cc2nc(N3CCN(C(=O)/C(F)=C/c4ccccc4)CC3)nc(N)c2cc1OC
8.35 | COC(=O)/C=C/C(=O)Nc1ccc(CCCCC(=O)N2CCN(c3nc(N)c4cc(OC)c(OC)cc4n3)CC2)cc1
9.16 | COc1cc2nc(N3CCN(C(=O)/C=C/c4ccccc4)CC3)nc(N)c2cc1OC
7.64 | COc1cc2nc(N3CCN(C(=O)/C=C/c4ccc(F)cc4)CC3)nc(N)c2cc1OC

Compound | -Log IC50
COc1cc2nc(N3CCN(C(=O)/C=C/c4ccc(N=C=S)cc4)CC3)nc(N)c2cc1OC | 6.99

Target: T1, Adrenergic receptor alpha-1
Assay: Compound is evaluated for its ability to compete with [3H]prazosin for binding to Alpha-1 adrenergic receptor sites on rat cerebral cortical membranes at 10 nM concentration
Details: not given

-Log IC50 | Compound
8.12 | COc1cc2nc(N3CCN(C(=O)C4=CC5C=CC4CC5)CC3)nc(N)c2cc1OC (stereo unspecified)
8.8 | COc1cc2nc(N3CCN(C(=O)C4CC5C=CC4C5)CC3)nc(N)c2cc1OC (stereo unspecified)

Target: Adrenergic receptor alpha-1 (Rattus norvegicus) (UniProt P15823+P23944+P43140)
Assay: Irreversible action of compound towards Alpha-1 adrenergic receptor on rat cerebral cortical membranes was determined at 1000 nM concentration
Format: cell membranes
Details: Membrane
Outline: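 Cortical membranes in Tris/MgCl2 buffer were preincubated 1 h at 30 °C with compound or buffer alone. Isothiocyanates were run in 50 mM phosphate with 1 mM EDTA, pH 7. Membranes were diluted, kept 10 min on ice and washed by four centrifugations. […] Bmax came from Scatchard plots, at least 3 experiments.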

Decrease in Bmax [%] | Compound
0 | COC(=O)/C=C/C=C/C(=O)N1CCN(c2nc(N)c3cc(OC)c(OC)cc3n2)CC1

Target: T1, Adrenergic receptor alpha-1
Assay: Compound is evaluated for its ability to compete with [3H]prazosin for binding to Alpha-1 adrenergic receptor sites on rat cerebral cortical membranes at 1000 nM concentration
Details: not given

-Log IC50 | Compound
7.41 | COC(=O)/C=C/C=C/C(=O)N1CCN(c2nc(N)c3cc(OC)c(OC)cc3n2)CC1

Target: T1, Adrenergic receptor alpha-1
Assay: Compound is evaluated for its ability to compete with [3H]prazosin for binding to Alpha-1 adrenergic receptor sites on rat cerebral cortical membranes at 100 nM concentration
Details: not given

-Log IC50 | Compound
7.88 | COc1cc2nc(N3CCN(C(=O)C4OC4c4ccccc4)CC3)nc(N)c2cc1OC (stereo unspecified)

Target: T1, Adrenergic receptor alpha-1
Assay: Binding affinity at Alpha-1 adrenergic receptor sites on rat cerebral cortical membranes by [3H]prazosin displacement.
Details: not given
Outline: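 Rat cortex membranes were washed and resuspended in 50 mM Tris pH 7.4 with 10 mM MgCl2, about 200–300 μg protein per tube. […] Nonspecific binding used 10 μM phentolamine. Tubes were run in duplicate, IC50 came from displacement curves, and there were 3–5 experiments or duplicate experiments.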

-Log IC50 | Compound
7.9 | COc1cc2nc(N3CCN(C(=O)COc4ccccc4)CC3)nc(N)c2cc1OC
7.56 | COc1cc2nc(N3CCN(C(=O)Nc4ccccc4)CC3)nc(N)c2cc1OC
7.31 | COc1cc2nc(N3CCN(C(=O)c4ccc5ccccc5c4)CC3)nc(N)c2cc1OC
8.47 | COc1cc2nc(N3CCN(C(=O)CCc4ccccc4)CC3)nc(N)c2cc1OC
7.47 | COc1cc2nc(N3CCN(S(=O)(=O)c4cccs4)CC3)nc(N)c2cc1OC
7.9 | COc1cc2nc(N3CCN(C(=O)/C=C/c4ccc(Cl)cc4)CC3)nc(N)c2cc1OC
7.7 | COc1cc2nc(N3CCN(/C(S)=N/c4ccc(N=[N+]=[N-])cc4)CC3)nc(N)c2cc1OC
7.93 | COc1cc2nc(N3CCN(C(=O)c4cccc(CCl)c4)CC3)nc(N)c2cc1OC
11.16 | COc1cc2nc(N3CCN(/C(S)=N/c4ccccc4)CC3)nc(N)c2cc1OC
7.68 | COc1cc2nc(N3CCN(C(=O)/C=C/c4cccc(F)c4)CC3)nc(N)c2cc1OC
7.01 | COc1cc2nc(N3CCN(/C(S)=N/c4ccc(NC(=S)N5CC5)cc4)CC3)nc(N)c2cc1OC
7.94 | COc1cc2nc(N3CCN(S(=O)(=O)c4ccc(C)cc4)CC3)nc(N)c2cc1OC
7.06 | COc1cc2nc(N3CCN(C(=O)/C=C/C(=O)c4ccccc4)CC3)nc(N)c2cc1OC
9.29 | COc1cc2nc(N3CCN(C(=O)C4CC4c4ccccc4)CC3)nc(N)c2cc1OC (stereo unspecified)
8.27 | COc1cc2nc(N3CCN(/C(S)=N/C4CCCCC4)CC3)nc(N)c2cc1OC
7.1 | COc1cc2nc(N3CCN(C(=O)/C=C/c4ccc(Br)cc4)CC3)nc(N)c2cc1OC

Compound | -Log IC50
COc1cc2nc(N3CCN(C(=O)c4ccc(N=C=S)c(I)c4)CC3)nc(N)c2cc1OC | 7.29
